Assay results as given in paper PMC10825549 (JID Innovations, 2023).

What was measured:
HPK1 (MAP4K1) = HPK1 (MAP4K1) (Homo sapiens, UniProt Q92918); assay: IC50 for kinases of potential cross-over; assay type: biochemical
BTK = BTK (Homo sapiens, UniProt Q06187); assay: IC50 for kinases of potential cross-over; assay type: biochemical
LRRK2 = LRRK2 (Homo sapiens, UniProt Q5S007); assay: IC50 for kinases of potential cross-over; assay type: biochemical
[1] = Metabolic stability in liver microsomes; assay type: in vitro ADME; conditions: dog
Method in brief: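 Test compound from 1 mM DMSO solution preincubated 5 min with dog, human, monkey, rat or minipig liver microsomes. NADPH (10 mM) then added. Reactions stopped at 0, 5, 15 and 30 min with 0.05% formic acid in acetonitrile containing loperamide internal standard. Supernatants analysed by LC-MS/MS; n = 1 per microsome species.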

[2] = system: moderate or severe atopic dermatitis; assay: Phase 2a study ATI-1777-AD-201: efficacy; assay type: in vivo, human
Method in brief: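 Randomized 1:1, double-blind, vehicle-controlled, 14 US sites; stratified by severity. Adults 18–65 with moderate/severe AD (IGA 3–4, 3–20% BSA). Up to 8 ml 2.0% w/w solution or vehicle applied twice daily for 28 days, 2-week follow-up. mEASI, IGA, BSA assessed days 8, 15, 28; PP-NRS tracked. MMRM, 1-sided tests, full analysis set (23 vs 25).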

[3] = Phase 2a study ATI-1777-AD-201: plasma pharmacokinetics; assay type: in vivo, human
Method in brief: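 Participants with moderate/severe AD applied 2% topical solution twice daily for 4 weeks. Plasma test compound measured by sparse sampling, 8 samples per participant. Concentrations expressed relative to the Jak1/3 IC50.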

[4] = day 28, 2% topical solution twice daily, n = 23

Chain of BTK (Q06187 whole entry): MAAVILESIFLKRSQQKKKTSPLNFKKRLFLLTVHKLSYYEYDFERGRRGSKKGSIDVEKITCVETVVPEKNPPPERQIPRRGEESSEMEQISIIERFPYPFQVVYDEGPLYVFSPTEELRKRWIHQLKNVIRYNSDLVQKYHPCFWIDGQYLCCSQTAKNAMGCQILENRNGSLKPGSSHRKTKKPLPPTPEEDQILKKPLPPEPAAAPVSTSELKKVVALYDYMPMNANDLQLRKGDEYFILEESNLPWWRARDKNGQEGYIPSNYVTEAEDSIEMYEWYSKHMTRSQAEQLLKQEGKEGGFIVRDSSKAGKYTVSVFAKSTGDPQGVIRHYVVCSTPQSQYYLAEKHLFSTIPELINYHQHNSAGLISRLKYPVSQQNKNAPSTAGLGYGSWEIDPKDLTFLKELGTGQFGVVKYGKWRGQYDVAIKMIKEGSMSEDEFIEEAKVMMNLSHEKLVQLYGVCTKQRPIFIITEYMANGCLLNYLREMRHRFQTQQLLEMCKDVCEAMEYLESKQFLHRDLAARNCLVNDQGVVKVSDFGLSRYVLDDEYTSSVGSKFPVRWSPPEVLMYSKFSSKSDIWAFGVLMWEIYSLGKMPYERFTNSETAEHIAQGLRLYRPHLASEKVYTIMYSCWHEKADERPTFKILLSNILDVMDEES
Chain of HPK1 (MAP4K1) (Q92918 whole entry): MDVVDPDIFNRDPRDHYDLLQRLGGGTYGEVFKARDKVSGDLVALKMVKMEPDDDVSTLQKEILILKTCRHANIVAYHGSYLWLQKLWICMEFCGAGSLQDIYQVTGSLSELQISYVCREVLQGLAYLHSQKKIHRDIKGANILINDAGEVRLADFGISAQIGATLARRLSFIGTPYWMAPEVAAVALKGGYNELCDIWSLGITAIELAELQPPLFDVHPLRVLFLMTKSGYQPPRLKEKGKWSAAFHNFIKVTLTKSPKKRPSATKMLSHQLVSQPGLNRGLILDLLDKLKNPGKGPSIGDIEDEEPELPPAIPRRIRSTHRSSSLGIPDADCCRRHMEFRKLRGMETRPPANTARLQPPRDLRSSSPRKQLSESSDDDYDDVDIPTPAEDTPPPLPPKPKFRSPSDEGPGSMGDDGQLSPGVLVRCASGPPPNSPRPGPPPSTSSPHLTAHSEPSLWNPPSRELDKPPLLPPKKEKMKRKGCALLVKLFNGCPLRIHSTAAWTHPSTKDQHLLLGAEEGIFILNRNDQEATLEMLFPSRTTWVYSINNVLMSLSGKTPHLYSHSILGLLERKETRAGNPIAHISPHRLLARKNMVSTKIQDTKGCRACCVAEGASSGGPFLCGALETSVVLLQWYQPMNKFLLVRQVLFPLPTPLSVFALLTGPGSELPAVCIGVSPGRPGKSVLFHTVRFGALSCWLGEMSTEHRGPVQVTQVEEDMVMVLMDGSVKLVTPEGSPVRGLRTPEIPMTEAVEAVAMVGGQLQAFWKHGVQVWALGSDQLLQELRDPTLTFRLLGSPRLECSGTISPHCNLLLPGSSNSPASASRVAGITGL
Chain of LRRK2 (Q5S007 whole entry): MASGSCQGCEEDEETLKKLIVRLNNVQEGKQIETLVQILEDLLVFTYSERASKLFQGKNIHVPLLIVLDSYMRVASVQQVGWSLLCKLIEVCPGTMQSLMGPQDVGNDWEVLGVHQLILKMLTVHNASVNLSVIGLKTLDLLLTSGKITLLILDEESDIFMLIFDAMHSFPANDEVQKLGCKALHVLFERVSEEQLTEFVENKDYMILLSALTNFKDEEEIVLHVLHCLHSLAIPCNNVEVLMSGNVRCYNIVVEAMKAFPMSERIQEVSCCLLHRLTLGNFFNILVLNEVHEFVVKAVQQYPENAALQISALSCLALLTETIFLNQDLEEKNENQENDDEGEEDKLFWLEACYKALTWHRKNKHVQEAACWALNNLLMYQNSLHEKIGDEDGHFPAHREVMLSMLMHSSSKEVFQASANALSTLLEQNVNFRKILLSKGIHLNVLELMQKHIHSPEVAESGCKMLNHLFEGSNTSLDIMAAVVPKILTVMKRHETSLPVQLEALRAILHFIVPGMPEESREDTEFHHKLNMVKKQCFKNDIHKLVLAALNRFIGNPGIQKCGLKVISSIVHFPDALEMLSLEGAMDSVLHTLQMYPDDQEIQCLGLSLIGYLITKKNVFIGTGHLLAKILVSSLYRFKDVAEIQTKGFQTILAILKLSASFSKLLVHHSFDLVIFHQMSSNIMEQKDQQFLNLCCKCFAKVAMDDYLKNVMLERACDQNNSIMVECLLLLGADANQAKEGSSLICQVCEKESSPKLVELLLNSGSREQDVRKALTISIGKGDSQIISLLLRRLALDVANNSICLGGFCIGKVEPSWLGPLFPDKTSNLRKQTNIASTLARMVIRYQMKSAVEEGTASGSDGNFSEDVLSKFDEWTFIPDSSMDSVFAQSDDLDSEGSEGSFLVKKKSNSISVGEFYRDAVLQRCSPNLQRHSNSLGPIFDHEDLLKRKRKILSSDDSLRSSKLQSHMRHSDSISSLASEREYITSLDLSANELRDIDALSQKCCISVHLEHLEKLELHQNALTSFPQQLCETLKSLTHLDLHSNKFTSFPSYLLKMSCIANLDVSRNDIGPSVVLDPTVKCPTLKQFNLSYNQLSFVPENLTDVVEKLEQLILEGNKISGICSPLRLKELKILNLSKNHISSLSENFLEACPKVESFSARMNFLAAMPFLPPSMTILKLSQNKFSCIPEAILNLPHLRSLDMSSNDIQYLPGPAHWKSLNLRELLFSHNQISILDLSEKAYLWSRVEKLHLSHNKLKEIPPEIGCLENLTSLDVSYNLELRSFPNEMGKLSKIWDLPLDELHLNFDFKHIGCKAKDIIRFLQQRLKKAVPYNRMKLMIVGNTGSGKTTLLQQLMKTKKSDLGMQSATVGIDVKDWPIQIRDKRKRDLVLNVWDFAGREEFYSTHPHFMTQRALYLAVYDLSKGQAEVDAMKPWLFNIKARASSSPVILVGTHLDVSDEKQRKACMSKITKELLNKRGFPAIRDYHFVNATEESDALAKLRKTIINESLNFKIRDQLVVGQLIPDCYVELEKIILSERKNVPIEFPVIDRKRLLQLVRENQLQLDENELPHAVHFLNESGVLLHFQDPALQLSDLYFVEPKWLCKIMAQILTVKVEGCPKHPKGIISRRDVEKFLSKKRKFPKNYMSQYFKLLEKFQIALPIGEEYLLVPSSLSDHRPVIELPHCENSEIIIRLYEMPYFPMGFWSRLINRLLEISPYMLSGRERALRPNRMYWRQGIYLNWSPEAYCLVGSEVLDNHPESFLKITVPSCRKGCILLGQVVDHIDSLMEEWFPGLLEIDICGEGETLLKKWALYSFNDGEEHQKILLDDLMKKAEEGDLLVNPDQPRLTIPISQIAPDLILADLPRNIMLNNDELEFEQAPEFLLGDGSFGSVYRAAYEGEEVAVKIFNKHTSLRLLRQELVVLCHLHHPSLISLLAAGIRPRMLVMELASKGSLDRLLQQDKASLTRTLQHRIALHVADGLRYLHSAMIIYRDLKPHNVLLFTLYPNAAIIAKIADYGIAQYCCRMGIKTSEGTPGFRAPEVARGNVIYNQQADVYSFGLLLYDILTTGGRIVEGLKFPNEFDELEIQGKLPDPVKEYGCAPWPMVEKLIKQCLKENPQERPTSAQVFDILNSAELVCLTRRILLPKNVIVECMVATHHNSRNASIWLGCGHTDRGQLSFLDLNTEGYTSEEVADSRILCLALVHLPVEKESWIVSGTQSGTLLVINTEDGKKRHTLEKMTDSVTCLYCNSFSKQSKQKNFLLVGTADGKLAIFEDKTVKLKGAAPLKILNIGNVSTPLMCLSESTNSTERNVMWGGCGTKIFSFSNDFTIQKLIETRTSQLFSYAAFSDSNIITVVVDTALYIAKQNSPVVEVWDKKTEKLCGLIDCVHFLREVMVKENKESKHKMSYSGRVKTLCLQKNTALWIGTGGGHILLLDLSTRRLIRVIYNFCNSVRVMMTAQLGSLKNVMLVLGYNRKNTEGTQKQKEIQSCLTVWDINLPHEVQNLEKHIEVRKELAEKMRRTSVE

SMILES: CCOC(=O)c1cnc2[nH]ccc2c1N[C@@H]1CCCN(C(=O)CC#N)C1 [ATI-1777, ethyl (R)-4-((1-(2-cyanoacetyl)piperidin-3-yl)amino)-1H-pyrrolo[2,3-b]pyridine-5-carboxylate]
- IC50 (HPK1 (MAP4K1)): 0.285 µM
- Fold Selectivity (HPK1 (MAP4K1); HPK1 (MAP4K1) vs Jak1 (= 1)): 190 fold
- IC50 (BTK): 0.21 µM
- Fold Selectivity (BTK; BTK vs Jak1 (= 1)): 140 fold
- IC50 (LRRK2): 0.048 µM
- Fold Selectivity (LRRK2; LRRK2 vs Jak1 (= 1)): 32 fold
- CLint scaled [1]: 198 mL/min/kg
- microsomal CLint [1]: 46 µL/min/mg
- half-life ([1]; T1/2, Study 1, n = 1): 17.4 min
- half-life ([1]; T1/2, Study 2, n = 1): 30 min
- least squared means change from baseline of PP-NRS score ([2]; SE = 0.548, P = .060 vs vehicle): −2.92
- BSA affected by AD, change from baseline ([2]; day 8): −1.55%
- BSA affected by AD, change from baseline ([2]; day 15): −3.33%
- participants achieving a 50% reduction in mEASI [2, 4]: 91.3%
- participants achieving a 75% reduction in mEASI [2, 4]: 65.2%
- BSA affected by AD, change from baseline ([2]; day 28, P < .001 vs vehicle): −5.59%
- percentage reduction from baseline in mEASI score ([2]; day 28, mixed model for repeated measures without imputation, SE = 5.943): 78.46%
- participants achieving an IGA score of 0 or 1 with ≥2 point improvement ([2]; end of treatment period (day 28), P = .131 vs vehicle, n = 23): 39.1%
- all plasma concentrations relative to IC50 for Jak1/3 ([3]; IC50 45 ng/ml): less than half of the IC50
- plasma concentrations relative to inhibitory concentrations for Jak1/2 ([3]; all plasma concentrations): below IC10
- mean plasma concentration as percentage of the IC50 for Jak1/3 ([3]; each timepoint, IC50 45 ng/ml): < 5%
- participants with samples with concentrations >10% of the IC50 for Jak1/3 ([3]; in vivo): Three
